Sequences and labels used below:
B1: tRNA (parent)
chain: GUUCCGUUGGCGUAAUGGUAACGCGUCUCCCUCCUAAGGAGAAGACUGCGGGUUCGAGUCCCGUACGGAACG

Variants at the floor of the assay were thinned out. Where only a bound is given, the exact number is not on record here.

Variants of B1 are the subject of this series. The series is described as follows: yeast fitness relative to wild type (ratio to wild type); higher = fitter; tRNA-Arg(CCU), competitive growth, 37 C, YPD. In a few lines:
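Gene amplicons from the start population and from each of six end populations were read by 100-nucleotide paired-end sequencing. Those end populations came from pooled Saccharomyces cerevisiae strains carrying tRNA-Arg(CCU) gene variants at the native locus, competed in YPD at 37°C for 24 hours. Fitness relative to wild type was worked out from changes in genotype frequencies. Genotypes needed ≥ 100 starting reads, and estimates < 0.5 were set to 0.5.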
Take C11G C29U C61A: the yeast fitness was at most 0.5.
As to C11G C33G A37U A45U, the yeast fitness amounted to 0.64.
Consider C11A U19G, for which the yeast fitness was 0.669.
C11A U13A A20G C61U A69C: the yeast fitness was at most 0.5.
On to C11G C22U G68C, for which the yeast fitness was determined as 0.732.
The value for C11A U16C G18C A45C A57C G68C was 0.546; that for C11A G18A C49A C62G was at most 0.5.
The value for C11G G12C U54A C60A A69C was 0.557; that for C11G A20U U28C A37C C49G was 0.611.
For C11A U19G A36G the value was 0.521; for C11G A15U C24G A40G G51A C60U G67A, at most 0.5.
For C11G C22A C46G, the yeast fitness was at most 0.5.
The value for C11A U13A A20G was 0.561.
As for C11G A37C A42U, the yeast fitness was at most 0.5.
C11A U28C C29U C34G A36G: the yeast fitness was at most 0.5.
For C11A G51C C66G the value was 0.713; for C11G A70C, 0.776; for C11A U28C A43G A65C, at most 0.5.
The value for C11A U19C C60U was at most 0.5; that for C11A G17C A21U was at most 0.5; that for C11G C24U U28C was at most 0.5.
With C11G C34G A36G G48C, the yeast fitness was at most 0.5.
The value for C11A U13C C27A C60A was at most 0.5.
For C11G A14C G23C G41C the value was 0.531; for C11G G17A C24U C29G, 0.6; for C11G A15G U26A U32A G38A A40C G52A, at most 0.5.
The value for C11G C27G U28G was 0.626; that for C11A G41A C66G was 0.536.
C11A U32A A70U: the yeast fitness was at most 0.5.
The value for C11G C29G C49U G63A was at most 0.5; that for C11G C29U C46G was at most 0.5; that for C11G A20G U32A was at most 0.5.
The value for C11G A21G C31G A65U was 0.561; that for C11G A14G G39C C55U was at most 0.5.
The value for C11A U26A U54A was at most 0.5.
Consider C11G C29U U35C C66A, for which the yeast fitness was at most 0.5.
As for C11G A14U C34A A69C, the yeast fitness is at most 0.5.
The value for C11G C30G C31G U32A C55G G67A was 0.696; that for C11G A21U C24G G51A G68A was at most 0.5; that for C11G C30U C31A A40U C49A was at most 0.5.
For C11G C29A C31G C46A C60G the value was 0.614; for C11A U19A C29A U32A G48C C55G, at most 0.5; for C11G C29U G52A, at most 0.5.
The value for C11G C27U C33G G52A was at most 0.5; that for C11G A36C C49A was at most 0.5.
C11A G38A: the yeast fitness amounted to 0.579.
The value for C11A G38C was 0.586; that for C11G A14G G23A C46A G68U was at most 0.5.
For C11G A15C A45C the value was at most 0.5; for C11G A36C G38U G56A, at most 0.5.
With C11G A21G C34A, the yeast fitness is at most 0.5.
Take C11G C31A A42G A43G G68C: the yeast fitness is at most 0.5.
For C11G A36G G52A the value was at most 0.5.
The value for C11G C49U C62U A70U was at most 0.5.
The value for C11A U16C was 0.644; that for C11G C30A U35A was at most 0.5; that for C11G A14C C24G A36C G68A was 0.584.
Regarding C11G C30U A37C C55G A65G, the yeast fitness is at most 0.5.
For C11G A15U A21G G38C the value was 0.604.
The value for C11G A21U C24U C66U was 0.631.
The value for C11G A36C A57C C66G was at most 0.5.
Turning to C11G C29G C55A U64C, the yeast fitness was at most 0.5.
The value for C11G C46U A65C was 0.561; that for C11G C34U G41A was 0.544; that for C11G C33U G68C was at most 0.5.
With C11G C27U A43C A65U, the yeast fitness is at most 0.5.
The value for C11G C31U C46G G63A was at most 0.5; that for C11G A43U G67C was 0.505; that for C11G A15G U26G G44A was at most 0.5.
For C11G A20U C30G C66U the value was at most 0.5.
For C11G C30U A37U the value was at most 0.5; for C11A G23C A42U, at most 0.5; for C11G C29A C61U, 0.504.
Take C11G A14C C30G A45G U53C: the yeast fitness is 0.531.
Take C11G C24U A42C A65C: the yeast fitness is at most 0.5.
The value for C11A U19A C29A U32A G44U G58A was at most 0.5; that for C11G A21G G51C was 0.872; that for C11G A37G G50A was at most 0.5.
The value for C11A U16C G18C A45C A57C was at most 0.5.
The value for C11G A40U A45U A69U was at most 0.5; that for C11G A21G G50A U64A was at most 0.5.
Turning to C11G A14G G41A, the yeast fitness was at most 0.5.
As to C11G A36C G56A, the yeast fitness worked out at 0.533.
For C11A G23C C33U A43U A45C G58A A69C the value was at most 0.5; for C11G C49U C62U, 0.535.
For C11G A21G A40G the value was at most 0.5; for C11A U32A, at most 0.5.
The value for C11G A43C was 0.63; that for C11G A20G G44C U54C C62A was 0.87.
Turning to C11G C27U C46G, the yeast fitness is at most 0.5.
For C11G A14G U26A U35A the value was at most 0.5; for C11G A15U C24G A40G, at most 0.5; for C11A U13G C24G C34G G52A, at most 0.5.
For C11G A37G G38A A45U A70G the value was at most 0.5; for C11G C27G G67A, at most 0.5.
As for C11G G12A C61G G68A, the yeast fitness is 0.556.
For C11A G25C C29U A65C A70U the value was 0.541; for C11A G44C, 0.59.
For the variant C11A G12A C66A, the yeast fitness was at most 0.5.
On to C11A U16C C27G G48C, for which the yeast fitness was at most 0.5.
For C11A G68A the value was 0.583; for C11G G17C A40G, at most 0.5.
The value for C11G C31A C55U was at most 0.5; that for C11G A14C C55G A57U G67A was at most 0.5; that for C11G A15C C62G was at most 0.5.
For C11G A14U C34A the value was 0.528; for C11A G44C C46A U53A G63C, 0.866; for C11G C24G C27A U28C C33U A65U, at most 0.5.
As for C11G C30A G52A A65U, the yeast fitness is at most 0.5.
Take C11G C55G G63C G67C: the yeast fitness was determined as 0.557.
The value for C11G C34U C66U was at most 0.5; that for C11G A14G A21U A36G was at most 0.5.
For C11A G23C G39C C61A C62G A65U the value was at most 0.5; for C11G C29U A36C A42G, 0.718; for C11A U16C U32G G48A C49G C55A, at most 0.5.
For C11G C29U C34U C62A U64C C66U, the yeast fitness was at most 0.5.
In the case of C11G A42U A43C C55A C66A, the yeast fitness is at most 0.5.
For C11G A43U A45G U47C the value was at most 0.5; for C11G A21G C34G A40C, at most 0.5.
The value for C11G A21U U47A G63C was at most 0.5.
For C11G C34U U35A C55U the value was 0.59; for C11G A36C A45G A57C C61G, at most 0.5; for C11A G48A C55U, at most 0.5.
As to C11A G38A U53A G63A G68A, the yeast fitness was 0.635.
For C11G C62U A65U the value was 0.525.
The value for C11A U32A C33U was 0.548; that for C11A G25C C29U A65U was at most 0.5; that for C11A U59C A69U was 0.573.
For C11G A20C C24G G58A G67C the value was at most 0.5; for C11G A42G, 0.649; for C11G A42C, 0.636.
As to C11G A42U, the yeast fitness was 0.608.
Take C11G C29U C66A: the yeast fitness is at most 0.5.
With C11A G50C, the yeast fitness was at most 0.5.
The value for C11A G67A A70G was 0.562; that for C11A G25C C29U U54C A65C A70U was at most 0.5; that for C11G C29A C60U U64A was at most 0.5.
For C11A G25A the value was 0.572; for C11G C30A C31G G50A, at most 0.5.
With C11A U13C C49U U54C C61G C66U, the yeast fitness turned out to be 0.64.
The value for C11G C55G A57C C66U was at most 0.5; that for C11A G12C G63A was at most 0.5.
For C11G C30G A65C the value was at most 0.5; for C11G A42G U54C A57C, at most 0.5; for C11G C31A G39A G48A A57G A65G, at most 0.5.
The value for C11A U35A C61U G67A was at most 0.5; that for C11A G63A was 0.681.
C11G G12A C31G A69C: the yeast fitness is at most 0.5.
For C11A U47G U64C the value was 0.531; for C11G A21U C24U U64A A65G G67U, 0.573; for C11G A40C C46U C60A, at most 0.5.
The value for C11G G12A C27G was 0.669.
For C11A U16C A21G C55A the value was at most 0.5; for C11G A36C G56A A70U, at most 0.5.
As for C11A G25A A43G A65C, the yeast fitness was at most 0.5.
Consider C11G, for which the yeast fitness stood at 0.661.
For C11A U16C G18C A36G G56C the value was at most 0.5; for C11G C22G C33G, 0.59.
Turning to C11G C31A G39A, the yeast fitness is at most 0.5.
Consider C11A U32C A65U, for which the yeast fitness stood at 0.565.
The value for C11A G17A C33U was at most 0.5; that for C11G A15C G18A C30G U47G G67A was 0.656; that for C11G A14C G23C G41C C61A was at most 0.5.
The value for C11G A15U was 0.594.
In the case of C11A G12A U16A G23C, the yeast fitness was at most 0.5.
Turning to C11G A15U C24G A40G C62U, the yeast fitness is at most 0.5.
C11A U59A: the yeast fitness stood at 0.629.

For the origin of these results see the RNAGym collection of RNA variant scans (doi:10.1126/science.aae0568).
